Measured values as given in ChEMBL document CHEMBL1921778, “Rational design and synthesis of aminopiperazinones as β-secretase (BACE) inhibitors” (Bioorg Med Chem Lett, 2011).
Calls of active or inactive are those of the source. No cut-off for these calls is given here.

Assays:
[1] = Dissociation constant, pKa of the compound; format: physicochemical
[2] = target: T1, Beta-secretase 1 (Homo sapiens, UniProt P56817); assay: Inhibition of human recombinant BACE1 using fluorescent Mca-Ser-Glu-Val-Asn-Leu-Asp-Ala-Glu-Phe-Lys(Dnp)-OH peptide as substrate after 1 hr by spectroflurorimeter analysis
T1 sequence (P56817 whole entry): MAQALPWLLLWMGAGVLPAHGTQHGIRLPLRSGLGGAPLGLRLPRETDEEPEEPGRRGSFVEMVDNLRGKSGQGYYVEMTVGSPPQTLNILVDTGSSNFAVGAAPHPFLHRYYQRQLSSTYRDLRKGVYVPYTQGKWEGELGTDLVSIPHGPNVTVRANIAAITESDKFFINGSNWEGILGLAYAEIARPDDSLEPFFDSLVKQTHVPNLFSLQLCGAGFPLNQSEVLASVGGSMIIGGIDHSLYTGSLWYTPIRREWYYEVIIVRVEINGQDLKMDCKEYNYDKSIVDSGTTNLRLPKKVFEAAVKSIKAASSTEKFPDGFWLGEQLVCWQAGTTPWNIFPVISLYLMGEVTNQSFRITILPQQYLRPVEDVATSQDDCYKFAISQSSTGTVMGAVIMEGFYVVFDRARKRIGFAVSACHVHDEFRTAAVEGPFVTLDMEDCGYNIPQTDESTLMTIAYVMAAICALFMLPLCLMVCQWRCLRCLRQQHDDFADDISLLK

[3] = target: T1, Beta-secretase 1; assay: Inhibition of human BACE1-mediated amyloid beta TOT secretion in human SKNBE2 cells expressing human APP695 after 18 hrs by sandwich alphalisa assay; format: cell-based
Summary of the method: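 SKNBE2 human neuroblastoma cells expressing wild-type hAPP695 exposed to diluted compound for 18 h; secreted AβTOT in medium quantified by sandwich AlphaLISA using biotinylated AbN/25 on streptavidin beads and 4G8 detection antibody.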

[4] = target: T1, Beta-secretase 1; assay: Inhibition of human BACE1-mediated amyloid beta 42 secretion in human SKNBE2 cells expressing human APP695 after 18 hrs by sandwich alphalisa assay; format: cell-based
[5] = Plasma concentration in mouse at 60 mg/kg, sc after 4 hrs; format: ADME, organism-based; set-up: dose 60 mg/kg, route subcutaneous
Summary of the method: (§1)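 Mice dosed subcutaneously; brain and plasma drug levels measured at 1, 2 and 4 h post-dose, brain in ng/g, plasma in ng/ml.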

[6] = Drug uptake in mouse brain at 60 mg/kg, sc after 2 hrs; format: ADME, organism-based; set-up: dose 60 mg/kg, route subcutaneous; details: read-out: Drug uptake; summary of the method: as §1
[7] = Drug uptake in mouse brain at 60 mg/kg, sc after 1 hr; format: ADME, organism-based; set-up: dose 60 mg/kg, route subcutaneous; details: read-out: Drug uptake; summary of the method: as §1
[8] = system: Mus musculus; assay: Antialzheimer activity in CD1 mouse brain assessed as reduction of amyloid beta TOT production at 60 mg/kg, sc after 2 hrs using fluorogenic peroxidase as substrate by ELISA; format: functional; set-up: scale not given: the % may be the effect or the level left; details: route subcutaneous
Summary of the method: (§2)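 Male CD1 mice (22-28 g), fasted overnight, given single subcutaneous dose in 20% hydroxypropyl β-cyclodextrin; vehicle/untreated controls. Soluble AβTOT by sandwich ELISA (capture JRF/rAb/2, biotinylated 4G8), Aβ1-40 standards 10000–0.3 pg/ml, overnight 4 °C, QuantaBlu fluorogenic read-out.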

[9] = system: Mus musculus; assay: Antialzheimer activity in CD1 mouse brain assessed as reduction of amyloid beta TOT production at 60 mg/kg, sc after 1 hr using fluorogenic peroxidase as substrate by ELISA; format: functional; set-up: scale not given: the % may be the effect or the level left; details: route subcutaneous; summary of the method: as §2
[10] = system: Mus musculus; assay: Antialzheimer activity in CD1 mouse brain assessed as reduction of amyloid beta TOT production at 60 mg/kg, sc after 4 hrs using fluorogenic peroxidase as substrate by ELISA; format: functional; set-up: scale not given: the % may be the effect or the level left; details: route subcutaneous; summary of the method: as §2
[11] = Plasma concentration in mouse at 60 mg/kg, sc after 2 hrs; format: ADME, organism-based; set-up: dose 60 mg/kg, route subcutaneous; summary of the method: as §1
[12] = Plasma concentration in mouse at 60 mg/kg, sc after 1 hr; format: ADME, organism-based; set-up: dose 60 mg/kg, route subcutaneous; summary of the method: as §1
[13] = Drug uptake in mouse brain at 60 mg/kg, sc after 4 hrs; format: ADME, organism-based; set-up: dose 60 mg/kg, route subcutaneous; details: read-out: Drug uptake; summary of the method: as §1
[14] = Drug uptake in mouse brain at 30 mg/kg, sc after 4 hrs; format: ADME, organism-based; set-up: dose 30 mg/kg, route subcutaneous; details: read-out: Drug uptake; summary of the method: as §1
[15] = Drug uptake in mouse brain at 30 mg/kg, sc after 2 hrs; format: ADME, organism-based; set-up: dose 30 mg/kg, route subcutaneous; details: read-out: Drug uptake; summary of the method: as §1
[16] = Plasma concentration in mouse at 30 mg/kg, sc after 2 hrs; format: ADME, organism-based; set-up: dose 30 mg/kg, route subcutaneous; summary of the method: as §1
[17] = Plasma concentration in mouse at 30 mg/kg, sc after 1 hr; format: ADME, organism-based; set-up: dose 30 mg/kg, route subcutaneous; summary of the method: as §1
[18] = Plasma concentration in mouse at 30 mg/kg, sc after 4 hrs; format: ADME, organism-based; set-up: dose 30 mg/kg, route subcutaneous; summary of the method: as §1
[19] = Drug uptake in mouse brain at 30 mg/kg, sc after 1 hr; format: ADME, organism-based; set-up: dose 30 mg/kg, route subcutaneous; details: read-out: Drug uptake; summary of the method: as §1
[20] = system: Mus musculus; assay: Antialzheimer activity in CD1 mouse brain assessed as reduction of amyloid beta TOT production at 30 mg/kg, sc after 1 hr using fluorogenic peroxidase as substrate by ELISA; format: functional; set-up: scale not given: the % may be the effect or the level left; details: route subcutaneous; summary of the method: as §2
[21] = system: Mus musculus; assay: Antialzheimer activity in CD1 mouse brain assessed as reduction of amyloid beta TOT production at 30 mg/kg, sc after 4 hrs using fluorogenic peroxidase as substrate by ELISA; format: functional, organism-based; set-up: dose 30 mg/kg; summary of the method: as §2
[22] = system: Mus musculus; assay: Antialzheimer activity in CD1 mouse brain assessed as reduction of amyloid beta TOT production at 30 mg/kg, sc after 2 hrs using fluorogenic peroxidase as substrate by ELISA; format: functional, organism-based; set-up: dose 30 mg/kg; summary of the method: as §2

Structure (SMILES)	pKa [1]	IC50 [2]	IC50 [3]	IC50 [4]	other results
CN1CC(C)(c2cc(NC(=O)c3ccc(Cl)cn3)ccc2F)N=C(N)C1=O (single isomer, unassigned; enantiomer 1)	< 8				
CN1CC(C)(c2cccc(NC(=O)c3ccc(Cl)cn3)c2)N=C(N)C1=O (single isomer, unassigned; enantiomer 2)		295 nM	85 nM	83 nM	
CN1CC(C)(c2cc(NC(=O)c3ccc(Cl)cn3)ccc2F)N=C(N)C1=O (single isomer, unassigned; enantiomer 2)					concentration at 4 h [5]: 270 ng/mL; concentration at 2 h [6]: 3340 ng/g; concentration at 1 h [7]: 8080 ng/g; Activity [8]: 67%; Activity [9]: 48%; Activity [10]: 73%; concentration at 2 h [11]: 2460 ng/mL; concentration at 1 h [12]: 7140 ng/mL; concentration at 4 h [13]: 347 ng/g
CN1CC(N)=NC(C)(c2cccc(NC(=O)c3ccc(C#N)cn3)c2)C1=O (stereo not given)	< 8	813 nM	151 nM	186 nM	
CN1CC(C)(c2cccc(NC(=O)c3ccc(Cl)cn3)c2)N=C(N)C1=O (racemic) [listing 1 of 2 here]		550 nM	107 nM	115 nM	Activity [20]: 34%; concentration at 4 h [14]: 20.5 ng/g; concentration at 2 h [15]: 157 ng/g; concentration at 2 h [16]: 461 ng/mL; concentration at 1 h [17]: 993 ng/mL; concentration at 4 h [18]: 200 ng/mL; concentration at 1 h [19]: 614 ng/g
CN1CC(C)(c2cccc(NC(=O)c3ccc(Cl)cn3)c2)N=C(N)C1=O (racemic) [listing 2 of 2 here]					Activity [21]: inactive; Activity [22]: inactive
CN1CC(N)=NC(C)(c2cccc(NC(=O)c3ccc(C(F)(F)F)cn3)c2)C1=O (stereo not given)	< 8	1380 nM	79 nM	68 nM	
CN1CC(C)(c2cccc(NC(=O)c3ccc(Cl)cn3)c2)N=C(N)C1=O (single isomer, unassigned; enantiomer 1)	7.6	> 30000 nM	> 10000 nM	> 10000 nM	

Further lines, with some results ahead:

pKa [1]	IC50 [2]	IC50 [3]	IC50 [4]	Structure (SMILES)	other results
< 8	7080 nM	1150 nM	1260 nM	Cc1cnc(C(=O)Nc2cccc(C3(C)N=C(N)CN(C)C3=O)c2)cn1 (stereo not given)	
< 8				CN1CC(N)=N[C@@](C)(c2cccc(NC(=O)c3ccc(Cl)cn3)c2)C1=O	
7.8				CN1CC(N)=NC(C)(c2cccc(NC(=O)c3ccc(Cl)cn3)c2)C1=O (racemic)	concentration at 4 h [14]: 90 ng/g; concentration at 2 h [15]: 123 ng/g; concentration at 2 h [16]: 1710 ng/mL; concentration at 1 h [17]: 4630 ng/mL; concentration at 4 h [18]: 439 ng/mL; concentration at 1 h [19]: 184 ng/g
< 8				CN1CC(N)=N[C@](C)(c2cccc(NC(=O)c3ccc(Cl)cn3)c2)C1=O	
